# About 1,500 (0.42%) of roughly 360,000 compounds were called active.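 How the source made its calls: active means inhibition above a per-plate cutoff of the control wells' mean inhibition plus 3 SD (cut at about 5.5% in these data); inactive means the rest.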 The full list was thinned out, with actives kept by preference.
# System: methionyl-tRNA synthetase (Trypanosoma brucei brucei)
# Assay: T. brucei MetRS inhibitors, primary screen, biochemical, luminescence (AID 624268);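 further: 0% = DMSO wells median and 100% = median of wells with control inhibitor compound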
# Settings: purified T. brucei MetRS, ATP depletion, Kinase-Glo luminescence; at 11.9 µM; hits give high values
# Procedure, shortened: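 Dosing: 11.9 µM single point; system: parasite MetRS enzyme; technique: luminescence of leftover ATP; times: 15 min enzyme-compound preincubation, 2 h reaction, 10 min detection, 25 °C; replicates: each compound tested once; read-out basis: percent inhibition relative to median high and low control wells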
row,SMILES,inhibition
1,CCCn1c(=N)n(CC(=O)c2ccc(Cl)c(Cl)c2)c2ccccc21,1.04% (inactive)
2,Cc1ccc(NCc2n[nH]c(=S)n2-c2ccccc2)cc1Cl,-0.41% (inactive)
3,COc1ccc(NC(=O)C(NC(C)=O)C(=O)NCc2ccccc2Cl)cc1 (configuration not stated),7.6% (active)
4,C/C(=N\Nc1nc2ccccc2[nH]1)c1cccs1,2.21% (inactive)
5,COC(=O)CCSc1cc([N+](=O)[O-])cc2c1c(C1OCCS1)nn2-c1ccccc1 (configuration not stated),-0.2% (inactive)
6,C[N+](C)(C)CCOP(=O)([O-])OC[C@H](O)CO,-0.22% (inactive)
7,CCN(CC)C(=O)C(=O)c1cn(CC(=O)NCc2ccc3c(c2)OCO3)c2ccccc12,60.8% (active)
8,O=C(CCCN1CCc2[nH]c3ccc(F)cc3c2C1)c1ccc(F)cc1,0.35% (inactive)
9,O=C(COC(=O)CCCSc1nc2ccccc2[nH]1)Nc1ccc(Oc2ccccc2)cc1,-0.54% (inactive)
10,O=C(/C=C/c1cccs1)c1cc(Cl)ccc1OC(=O)N1CCOCC1,-0.94% (inactive)
11,CN(C)CCn1c(=S)[nH]c2ccc(Cl)cc2c1=O,0.6% (inactive)
12,O=C(CSCc1ccc([N+](=O)[O-])cc1)NCCSCc1ccccc1,-0.21% (inactive)
13,C#CCNC(=O)C[C@@H]1C[C@@]2(C(=O)OCC)CCCC=C2N(Cc2ccco2)C1=O,-0.95% (inactive)
14,c1ccc(CCc2ccccn2)cc1,-0.47% (inactive)
15,Cc1cccc(C)c1N1C(=O)CN(Cc2ccccc2)C1=S,-1% (inactive)
16,O=C(O)c1cccnc1Sc1ncnc2sc3c(c12)CCC3,-0.25% (inactive)
17,Cc1ccn2c(=O)nc(SCC(=O)NCc3ccc(F)cc3)nc2c1,-0.43% (inactive)
18,CC(CCN1CCN=C1N(C)C)c1ccccc1 (configuration not stated),-0.2% (inactive)
19,CCn1c(CSCc2c(Cl)cccc2Cl)n[nH]c1=S,0.37% (inactive)
20,CCOc1ccc(NC(=O)CC2C(=O)N(c3ccccc3)C(=O)N2CCOC)cc1 (configuration not stated),0.31% (inactive)
21,COc1ccc(NC(=O)CSc2nnc(Cc3ccccc3)c(=O)n2N)cc1,-0.2% (inactive)
22,Cc1ccc(S(=O)(=O)N(C)C)cc1NC(=O)c1ccc(-n2cncn2)c([N+](=O)[O-])c1,41% (active)
23,Cc1ccc(S(=O)(=O)N2CCN(C(=O)c3ccc(-n4cncn4)c([N+](=O)[O-])c3)CC2)cc1,1.45% (inactive)

row,SMILES,inhibition
1,Cc1cccc(C)c1-n1nnnc1C(CCc1ccccc1)N1CCN(C/C=C/c2ccccc2)CC1 (configuration not stated),-1% (inactive)
2,CCN1CCN(c2ccc([N+](=O)[O-])cc2C(=O)c2ccc(Cl)cc2)CC1,-0.26% (inactive)
3,Cc1cc(C)cc(OCC(=O)NNC(=O)CCN2C(=O)c3ccccc3C2=O)c1,0.2% (inactive)
4,CSCC[C@H](NC(=O)NCc1cccs1)C(=O)O,2.05% (inactive)
5,Cc1csc(=O)n1CCC(=O)OCC(=O)NNC(=O)c1ccc(Br)cc1,-0.33% (inactive)
6,NS(=O)(=O)c1ccc(CCNC(=O)NC2CCCCC2)cc1,-1.44% (inactive)
7,O=S(=O)(NCc1ccc(Cl)cc1Cl)c1cccs1,18.5% (active)
8,COc1ccc(NC(=O)N2CCCC2C(=O)NCc2ccccc2Cl)cc1 (configuration not stated),-0.13% (inactive)
9,O=C(O)CCn1c(O)c(C=C2N=c3ccccc3=N2)sc1=S,7.5% (active)
10,Cc1ccc2[nH]cc(CCCN3C(=O)c4ccccc4C3=O)c2c1,-0.1% (inactive)
11,O=C(NCCOc1ccccc1F)Nc1ccc(Br)cc1,2.66% (inactive)
12,Oc1[nH]c2ccc(Br)cc2c1N=Nc1nn[nH]n1,5.61% (active)
13,Cc1ccccc1OCC(=O)NNC(=O)c1ccc(-n2cncn2)c([N+](=O)[O-])c1,8.29% (active)
14,Cn1c(=O)c2c(nc(N3CCOCC3)n2CCNC2=NCCC2)n(C)c1=O,0.1% (inactive)
15,O=C(NCCN1CCOCC1)Nc1cccc(Cl)c1,0.46% (inactive)
16,O=c1c2ccccc2nc2n1C(CSCc1cccc(C(F)(F)F)c1)CS2 (configuration not stated),-1% (inactive)
17,CCn1c(SCC(=O)N(C)C2CCS(=O)(=O)C2)nnc1-c1cccs1 (configuration not stated),-0.25% (inactive)
18,O=C(Nc1ccccc1)Nc1nnc(COc2ccccc2F)s1,17.3% (active)
19,CCOc1ccccc1C1CC(c2ccc(Cl)cc2)Nc2nc(N)nn21 (configuration not stated),0.5% (inactive)
20,Cc1c(NC(=O)CCC2CCCCC2)cc(C(=O)N2CCOCC2)cc1[N+](=O)[O-],-2.05% (inactive)
21,O=C(Nc1ccccc1Cl)/C(Cl)=C(\Cl)S(=O)c1ccccc1 (configuration not stated),-0.49% (inactive)
22,CSCCC(NC(=O)c1cc([N+](=O)[O-])cc([N+](=O)[O-])c1)c1nc2ccccc2[nH]1 (configuration not stated),3.68% (inactive)
23,CCN1CCCC1CNc1ncnc2c1[nH]c1ccc(F)cc12 (configuration not stated),30.4% (active)

row,SMILES,inhibition
1,O=C(CN1CCC(NC(=O)Nc2ccccc2)CC1)Nc1cccc([N+](=O)[O-])c1,0.83% (inactive)
2,COc1ccc(CCN2CC(C(=O)OCC(=O)NCc3ccccc3Cl)CC2=O)cc1OC (configuration not stated),0.43% (inactive)
3,O=S(=O)(c1ccc(Br)cc1)N1CCC(c2nc3ccccc3[nH]2)CC1,7.1% (active)
4,Cc1csc(/N=C/N(C)C)c1C#N,-0.21% (inactive)
5,CCOC(=O)C1=C(c2ccccc2)NC(=O)NC1c1cc(OCC)c(O)c([N+](=O)[O-])c1 (configuration not stated),-0.17% (inactive)
6,CC1(c2cccc([N+](=O)[O-])c2)CC(C)(C)N(C(=O)c2ccccc2)c2ccccc21 (configuration not stated),0.07% (inactive)
7,O=C(CSc1nc(-c2ccccc2)cs1)Nc1cccc([N+](=O)[O-])c1,-0.12% (inactive)
8,O=S(=O)(NCc1cccnc1)c1ccc(Cl)nc1,-1.09% (inactive)
9,O=C(NCc1ccccc1)c1cccc(NC(=O)C2CCCCC2)c1,-0.28% (inactive)
10,NC(=S)NN=Cc1ccc(OC(=O)COc2cc(Cl)c(Cl)cc2Cl)cn1,0.02% (inactive)
11,CCOc1ccc(C(=O)Nc2cc(Cl)ccc2-n2cncn2)cc1OC,-0.61% (inactive)
12,COc1ccccc1CCC(=O)OCC(=O)N1CCN(S(=O)(=O)c2ccc(C)cc2C)CC1,-0.39% (inactive)
13,CCCCc1ccc(S(=O)(=O)NC(=O)C2(C)CCN2C(=O)c2c(C)noc2C)cc1 (configuration not stated),-0.38% (inactive)
14,COc1ccc(OC)c(NC(=O)Cn2c(=O)oc3ccccc32)c1,-0.7% (inactive)
15,Cc1ccnc(NC(=O)Cn2ccc([N+](=O)[O-])n2)c1,1.25% (inactive)
16,Cc1cc(C)cc(NC(=O)CSc2ccccc2)c1,-0.78% (inactive)
17,O=c1cc(CN2CCCCCCC2)c2c(ccc3ccccc32)o1,0.63% (inactive)
18,CCCC(NC(=O)c1ccco1)c1nc2ccccc2[nH]1 (configuration not stated),0.25% (inactive)
19,CCc1ccc(S(=O)(=O)NCC(O)COc2ccc(OC)cc2)cc1 (configuration not stated),-0.05% (inactive)
20,CCOC(=O)C1CCN(S(=O)(=O)c2c(C)noc2C)CC1,-0.02% (inactive)
21,c1ccc2cc3c(NCCN4CCOCC4)ccnc3cc2c1,34.1% (active)
22,CCCCN1CC(C)(C)[C@H](CC(=O)Nc2ccc(Br)cc2)C1=O,0.54% (inactive)
23,COc1ccc(NC(=O)CN(C)C(=O)c2n[nH]c3ccccc23)cc1,-0.44% (inactive)

row,SMILES,inhibition
1,CSc1nsc(NC(=O)Nc2ccccc2)n1,19.9% (active)
2,Cc1cc(C(C)(C)C)cc(S(=O)(=O)Nc2ccc(C(=O)O)cc2)c1C,0.3% (inactive)
3,OCCNc1nc2ccccc2n1-c1ncnc2sc3c(c12)CCC3,22.8% (active)
4,CC(=O)c1ccc(NC(=O)c2ccc(-n3cncn3)c([N+](=O)[O-])c2)cc1,36.6% (active)
5,O=C(/C=C(O)/C=C/c1ccc(O)cc1)/C=C/c1ccc(O)cc1,-0.28% (inactive)
6,C/C(=N/NC(=O)c1cc(Cl)ccc1O)C12CC3CC(CC(C3)C1)C2,-0.58% (inactive)
7,Cc1ccc(N(C(=O)C(F)(F)F)C(C(=O)NC2CCCCC2)c2ccncc2)cc1C (configuration not stated),-0.39% (inactive)
8,Cc1ccc(O)c(CNc2nc3ccccc3[nH]2)c1,72.6% (active)
9,CCc1c(C)n([O-])c2c([n+]1=O)CCCCC2,-0.95% (inactive)
10,O=C(Nc1ccc(Cl)cc1)N1CCc2[nH]c3ccccc3c2C1,64.1% (active)
11,Cc1ccc(OCCOCCOc2ccc(Br)cc2/C=N\NC(=O)c2ccncc2)cc1,0.03% (inactive)
12,CCOc1ccc(S(=O)(=O)N2CCCCCC2)c2ccccc12,-0.75% (inactive)
13,Cc1ccc(C(O)c2ncc(-c3ccccc3F)[nH]2)cc1F (configuration not stated),-0.2% (inactive)
14,CCC(=O)N1CCC(C)(C(=O)Nc2cc(OC)c(OC)c(OC)c2)C1 (configuration not stated),0.06% (inactive)
15,COc1ccc(CCn2ccc(O)c(Cc3ccc(Cl)cc3Cl)c2=O)cc1OC,6.37% (active)
16,CCOC(=O)CC1=CC(=O)Nc2ccccc2N1,-0.37% (inactive)
17,c1ccc(-c2ccc3c(c2)NC(C2Nc4cc(-c5ccccc5)ccc4O2)O3)cc1 (configuration not stated),-0.77% (inactive)
18,C=CCN1CCN(C(=O)CCCc2ccccc2)CC1,0.23% (inactive)
19,O=C(NC(=S)Nc1ccc(S(=O)(=O)Nc2ncccn2)cc1)c1cccc(Br)c1,0.66% (inactive)
20,CCOC(=O)c1ccc2[nH]c(C)c(CN3CCN(C)CC3)c(=O)c2c1,-0.39% (inactive)
21,COCCCNCCOCCOc1ccc(Cl)cc1Br,1.56% (inactive)
22,COCCNC(=O)CN1C(=O)CSc2ncccc21,0.04% (inactive)
23,COc1cccc(CC2(CO)CCN(Cc3cnc(-c4cccc(C)c4)nc3)CC2)c1,-0.01% (inactive)

# Reference: PubChem BioAssay AID624268 (The Scripps Research Institute Molecular Screening Center, 2012)
